How the values were obtained:
[1] = Cytotoxicity against uninfected monkey kidney cells (BSC-1); type: functional, cell-based; conditions: Cercopithecidae
How it was run: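 Uninfected BSC-1 (African green monkey kidney) monolayers, grown in MEM with Earle salts plus 10% FBS, in the HSV-1 plaque assay. Cytopathology was scored visually at 35- and 60-fold magnification, on a 0 to 4+ scale, on the day of staining for plaques. I50 was taken from regression of percent inhibition against log concentration.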

Human betaherpesvirus 5 [2] = assay: Inhibitory concentration against human cytomegalovirus (HCMV) in plaque reduction assay; type: functional, organism-based
How it was run: (§1)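 HFF monolayers were infected with the Towne strain of HCMV (plaque-purified isolate P0), about 50 PFU in a 0.2 mL inoculum. Compounds were dissolved in the overlay medium, with 100 μM the highest concentration tested. Plaques were counted. I50 was taken from linear regression of percent inhibition against log concentration. Acyclovir, ganciclovir and vidarabine served as positive controls.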

HFF = assay: Cytotoxicity against uninfected human foreskin fibroblast(HFF cells); type: functional, cell-based
How it was run: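 Uninfected HFF monolayers in the HCMV plaque assay. Drug-induced cytopathology was scored visually at 35- and 60-fold magnification, on a 0 to 4+ scale, on the day of staining for plaque enumeration. I50 was taken from linear regression of percent inhibition against log concentration.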

Human alphaherpesvirus 1 = assay: Inhibitory concentration against HSV-1 in plaque reduction assay
[3] = Inhibition against human neoplastic cell line(KB cells); type: functional, cell-based; conditions: read-out: I50
How it was run: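 KB cells (human epidermoid oral carcinoma) grown in MEM with Hanks salts plus 5% fetal bovine serum. Cytotoxicity read as inhibition of radioactive precursor incorporation into DNA, RNA and protein. I50 for each of the three came from linear regression of percent inhibition against log drug concentration, and the three I50s were averaged. Highest concentration tested 100 μM.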

Human betaherpesvirus 5 [4] = assay: Inhibitory concentration against human cytomegalovirus (HCMV) in plaque reduction assay at 100 uM concentration; type: functional, organism-based; conditions: read-out: I50; how it was run: as §1
[5] = Cytotoxicity against human neoplastic cell line(KB cells); type: functional, cell-based; conditions: read-out: I50
How it was run: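 KB cells (human epidermoid oral carcinoma) grown in MEM with Hanks salts plus 5% fetal bovine serum. Uptake of radioactive precursors into DNA, RNA and protein was measured. I50 values came from linear regression of percent inhibition against log concentration. The three I50 values (DNA, RNA, protein) were averaged. Positive controls were acyclovir, ganciclovir and vidarabine.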

Row | SMILES | IC50 [1] [µM] | IC50 (Human betaherpesvirus 5 [2]) [µM] | IC50 (HFF) [µM] | IC50 (Human alphaherpesvirus 1) [µM] | IC50 (Human betaherpesvirus 5 [2]; read-out: I50) [µM] | IC50 (HFF; read-out: I50) [µM] | other results
1 | OCCOCn1cc(I)c2c(Cl)ncnc21 | > 100 | > 100 | > 100 | > 100 |  |  | 
2 | Nc1ncnc2c1c(I)cn2COCCO | > 100 | 24 | 100 | 100 |  |  | IC50 [3]: 1200 nM
3 | O=c1[nH]cnc2c1ccn2[C@@H]1O[C@H](CO)[C@@H](O)[C@H]1O [IMMUNICILLIN H] |  |  |  |  | 3.5 | 10 | 
4 | CN(C)c1ncnc2c1ccn2[C@@H]1O[C@H](CO)[C@@H](O)[C@H]1O |  |  |  |  | 1.2 | 2 | 
5 | COc1ncnc2c1ccn2COCCO | > 100 |  | > 100 | > 100 |  |  | IC50 (Human betaherpesvirus 5 [4]): > 100 µM
6 | CNc1ncnc2c1c(Br)cn2C1O[C@H](CO)[C@@H](O)[C@H]1O (some centres undefined) |  |  |  |  | > 100 | > 100 | 
7 | CNc1ncnc2c1c(Br)cn2COCCO | > 100 | > 100 | > 100 | > 100 |  |  | 
8 | OCCOCn1cc(Br)c2c(Cl)ncnc21 | > 100 | > 100 | > 100 | > 100 |  |  | 
9 | COc1ncnc2c1ccn2[C@@H]1O[C@H](CO)[C@@H](O)[C@H]1O |  |  |  |  | 10 | 46 | 
10 | OC[C@H]1OC(n2ccc3cncnc32)[C@H](O)[C@@H]1O (some centres undefined) |  | 0.4 | 2 |  |  |  | 
11 | CN(C)c1ncnc2c1ccn2COCCO | > 100 | > 100 | > 100 | > 100 |  |  | 
12 | OC[C@H]1OC(n2cc(Br)c3c(Cl)ncnc32)[C@H](O)[C@@H]1O (some centres undefined) |  |  |  |  | 29 | 31 | 
13 | OC[C@H]1O[C@@H](n2ccc3c(S)ncnc32)[C@H](O)[C@@H]1O |  | > 100 | > 100 |  |  |  | 
14 | OC[C@H]1OC(n2cc(Br)c3c(S)ncnc32)[C@H](O)[C@@H]1O (some centres undefined) |  | 39 | > 100 |  |  |  | 
15 | CSc1ncnc2c1c(Br)cn2[C@@H]1O[C@H](CO)[C@@H](O)[C@H]1O |  | > 100 | > 100 |  |  |  | 
16 | Nc1ncnc2c1c(Cl)cn2COCCO | > 100 | 16 | > 100 | 77 |  |  | IC50 [3]: 820 nM
17 | NNc1ncnc2c1ccn2C1O[C@H](CO)[C@@H](O)[C@H]1O (some centres undefined) |  |  |  |  | 4 | 2 | 
18 | CN(C)c1ncnc2c1c(Br)cn2C1O[C@H](CO)[C@@H](O)[C@H]1O (some centres undefined) |  | 16 | 10 |  |  |  | 

Row | SMILES | IC50 [1] [µM] | IC50 (Human betaherpesvirus 5 [2]) [µM] | IC50 (HFF) [µM] | IC50 (Human alphaherpesvirus 1) [µM] | IC50 (Human betaherpesvirus 5 [2]; read-out: I50) [µM] | IC50 (HFF; read-out: I50) [µM] | other results
19 | OC[C@H]1O[C@@H](n2ccc3c(N4CCCCC4)ncnc32)[C@H](O)[C@@H]1O |  | > 100 | > 100 |  |  |  | 
20 | Nc1nc2c(ncn2COCCO)c(=O)[nH]1 [ACYCLOVIR] | > 100 | 63 | > 100 | 2.6 |  |  | 
21 | Nc1ncnc2c1ccn2[C@@H]1O[C@H](CO)[C@@H](O)[C@H]1O [TUBERCIDIN] |  | 0.5 | 0.4 |  |  |  | IC50 [5]: 600 nM
22 | Nc1ncnc2c1c(Cl)cn2[C@@H]1O[C@H](CO)[C@@H](O)[C@H]1O |  |  |  |  | 4.4 | 10 | IC50 [5]: 6500 nM
23 | OC[C@H]1O[C@@H](n2cc(I)c3c(Cl)ncnc32)[C@H](O)[C@@H]1O |  |  |  |  | 31 | 13 | 
24 | CNc1ncnc2c1ccn2COCCO | > 100 | > 100 | > 100 | > 100 |  |  | 
25 | CCNc1ncnc2c1c(Br)cn2COCCO | > 320 | > 100 | > 100 | > 320 |  |  | 
26 | Nc1ncnc2c1c(I)cn2[C@@H]1O[C@H](CO)[C@@H](O)[C@H]1O [IODOTUBERCIDIN] |  |  |  |  | 0.4 | 2 | IC50 [5]: 2100 nM
27 | OC[C@H]1OC(n2ccc3c(SC4C=CC=CC=C4)ncnc32)[C@H](O)[C@@H]1O (some centres undefined) |  | > 100 | > 100 |  |  |  | 
28 | CNc1ncnc2c1ccn2[C@@H]1O[C@H](CO)[C@@H](O)[C@H]1O |  | 37 | > 100 |  |  |  | 
29 | CNc1ncnc2c1c(Cl)cn2COCCO | > 100 | > 100 | > 100 | > 100 |  |  | 
30 | Nc1nc2c(ncn2COC(CO)CO)c(=O)[nH]1 [GANCICLOVIR] | > 100 | 8.8 | > 100 | 3 |  |  | 
31 | Nc1ncnc2c1c(Br)cn2[C@@H]1O[C@H](CO)[C@@H](O)[C@H]1O |  |  |  |  | 0.5 | 4.5 | IC50 [5]: 2300 nM
32 | Nc1ncnc2c1c(Br)cn2COCCO | > 100 | 3.9 | 100 | 16 |  |  | IC50 [5]: 100000 nM
33 | C[Se]c1ncnc2c1ccn2C1O[C@H](CO)[C@@H](O)[C@H]1O (some centres undefined) |  | 4 | 1.5 |  |  |  | 
34 | OCCOCn1cc(Cl)c2c(Cl)ncnc21 | > 100 | > 100 | > 100 | > 100 |  |  | 
35 | OC[C@H]1OC(n2cc(Br)c3cncnc32)[C@H](O)[C@@H]1O (some centres undefined) |  |  |  |  | 23 | 31 | 
36 | CCNc1ncnc2c1c(Cl)cn2COCCO | > 100 | > 100 | > 100 | > 100 |  |  | 
